Source: ChEMBL document CHEMBL3244336, “Antitumor agents. 1. 1,4-Bis[(aminoalkyl)amino]-9,10-anthracenediones” (J Med Chem, 1979)
Activity calls are given as the source filed them.

Legend:
[1] = system: P388; test: Antitumor activity against mouse P388 cells allografted in mouse assessed as increase of median life span at 200 mg/kg, ip on day 1, 5 and 9 measured up to 60 days relative to control; type: functional; settings: route intraperitoneal
How it was run: (§1)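 BDF1 or CDF1 mice inoculated ip with ascitic P388 leukemia cells. Dosing ip on days 1, 5 and 9. Deaths recorded for 60 days; % increase in median life span over controls. "Cures" are survivors/total at 60 days.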

[2] = system: B16; test: Antitumor activity against mouse B16 cells allografted in BDF1 mouse assessed as increase of median life span at 50 mg/kg, ip on day 1 to 9 measured up to 80 days relative to control; type: functional; settings: route intraperitoneal
How it was run: (§2)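 BDF1 mice implanted ip with a homogenate from 0.05 g of B16 tumor. Test agent given ip on days 1-9. Deaths recorded for 80 days. Result is % increase in median life span over untreated controls. "Cures" are survivors/total at 80 days.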

[3] = system: P388; test: Antitumor activity against mouse P388 cells allografted in mouse assessed as increase of median life span at 100 mg/kg, ip on day 1, 5 and 9 measured up to 60 days relative to control; type: functional; settings: route intraperitoneal
[4] = system: B16; test: Antitumor activity against mouse B16 cells allografted in BDF1 mouse assessed as disease cure at 50 mg/kg, ip on day 1 to 9 measured up to 80 days; type: functional, organism-based; design: dose 50 mg/kg
How it was run: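 BDF1 mice implanted ip with homogenate from 0.05 g of B16 tumor, then dosed ip on days 1-9. Deaths recorded for 80 days; "cures" scored as survivors/total at 80 days.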

[5] = system: P388; test: Antitumor activity against mouse P388 cells allografted in ip dosed mouse assessed as minimum effective dose administered as single dose; type: functional; settings: read-out: MED
How it was run: (§3)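 Drug given ip to P388 tumor-bearing mice, either once as a single dose or once each 4 days for three injections. Minimum effective dose defined as the dose giving 40% increase in life span over control, read from regression lines of log dose-response data.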

[6] = Toxicity in […] assessed as maximum tolerated dose administered as single dose; type: organism-based, P388; settings: mouse, in vivo, ip
[7] = Therapeutic index, ratio of MTD for mouse P388 cells allografted ip dosed mouse to MED for mouse P388 cells allografted in ip dosed mouse administered as single dose; type: organism-based; settings: in vivo, read-out: TI
How it was run: (§4)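 Therapeutic index is MTD/MED for ip dosing, either single or once every 4 days ×3. MTD is the 10% lethal dose in normal mice over 21 days. MED is the dose giving a 40% life-span increase in P388-bearing mice. Both come from log dose-response regression lines.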

[8] = system: P388; test: Antitumor activity against mouse P388 cells allografted in mouse assessed as disease cure at 200 mg/kg, ip on day 1, 5 and 9 measured up to 60 days; type: functional, organism-based; design: dose 200 mg/kg
How it was run: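 BDF1 or CDF1 mice inoculated ip with ascitic P388 leukemia cells, dosed ip on days 1, 5 and 9. Deaths recorded for 60 days; "cures" taken as number of survivors/total at 60 days.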

[9] = system: P388; test: Antitumor activity against mouse P388 cells allografted in mouse assessed as disease cure at 100 mg/kg, ip on day 1, 5 and 9 measured up to 60 days; type: functional, organism-based; design: dose 100 mg/kg
How it was run: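 BDF or CDF1 mice injected ip with ascitic leukemia cells, then dosed ip on days 1, 5 and 9. Deaths recorded for 60 days. Read-outs: percent increase in median life span over controls, and "cures" as survivors/total at 60 days.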

[10] = system: P388; test: Antitumor activity against mouse P388 cells allografted in mouse assessed as increase of median life span at 25 mg/kg, ip on day 1, 5 and 9 measured up to 60 days relative to control; type: functional; settings: route intraperitoneal; how it was run: as §1
[11] = system: B16; test: Antitumor activity against mouse B16 cells allografted in BDF1 mouse assessed as increase of median life span at 6.2 mg/kg, ip on day 1 to 9 measured up to 80 days relative to control; type: functional; settings: route intraperitoneal; how it was run: as §2
[12] = system: P388; test: Antitumor activity against mouse P388 cells allografted in ip dosed mouse assessed as minimum effective dose administered as once each 4 days for 3 total injection; type: functional; settings: 96 h, read-out: MED; how it was run: as §3
[13] = Toxicity in […] assessed as maximum tolerated dose administered as once each 4 days for 3 total injection; type: organism-based, P388; settings: mouse, in vivo, ip
[14] = system: P388; test: Antitumor activity against mouse P388 cells allografted in ip dosed mouse assessed as dose providing 40% increase in life span administered as once each 4 days for 3 total injection; type: functional
How it was run: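 P388 tumor-bearing mice dosed ip, either once as a single dose or once every 4 days for three injections. It was read from regression lines of log dose-response data.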

[15] = Therapeutic index, ratio of MTD for mouse P388 cells allografted ip dosed mouse to MED for mouse P388 cells allografted in ip dosed mouse administered as once each 4 days for 3 total injection; type: organism-based; settings: in vivo, read-out: TI; how it was run: as §4
[16] = system: P388; test: Antitumor activity against mouse P388 cells allografted in mouse assessed as increase of median life span at 50 mg/kg, ip on day 1, 5 and 9 measured up to 60 days relative to control; type: functional; settings: route intraperitoneal; how it was run: as §1
[17] = system: B16; test: Antitumor activity against mouse B16 cells allografted in BDF1 mouse assessed as increase of median life span at 12.5 mg/kg, ip on day 1 to 9 measured up to 80 days relative to control; type: functional; settings: route intraperitoneal
[18] = system: B16; test: Antitumor activity against mouse B16 cells allografted in BDF1 mouse assessed as disease cure at 12.5 mg/kg, ip on day 1 to 9 measured up to 80 days; type: functional, organism-based; design: dose 12.5 mg/kg
How it was run: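 BDF1 mice implanted ip with a homogenate from 0.05 g of tumor. Dosed ip on days 1–9, with deaths recorded for 80 days. "Cures" counted as survivors/total at 80 days.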

For `CN(C)CCCNc1ccc(NCCCN(C)C)c2c1C(=O)c1ccccc1C2=O`, the ILS at 200 mg/kg [1] was 0% and the ILS at 50 mg/kg [2] was 0%.

In the case of `CNCCNCCNc1ccc(NCCNCCNC)c2c1C(=O)c1c(O)ccc(O)c1C2=O`, the ILS at 100 mg/kg [3] is reported as 120%, the ILS at 50 mg/kg [2] is reported as 122% and the Activity [4] is reported as “inactive”.

For `COc1cccc2c1C(=O)c1c(O)c3c(c(O)c1C2=O)C[C@@](O)(C(C)=O)C[C@@H]3O[C@H]1C[C@H](N)[C@H](O)[C@H](C)O1` [DAUNORUBICIN], the minimal effective dose [5] was 0.52 mg/kg, the MTD [6] was 5.2 mg/kg and the selectivity ratio [7] was 10.

`CCNc1ccc(NCC)c2c1C(=O)c1ccccc1C2=O` gave an ILS at 100 mg/kg [3] of 0%.

For `O=C1c2ccccc2C(=O)c2c(NCCO)ccc(NCCO)c21`, the ILS at 100 mg/kg [3] was 0%.

For `CN(C)CCNc1ccc(NCCN(C)C)c2c1C(=O)c1cc(Cl)c(Cl)cc1C2=O`, the ILS at 200 mg/kg [1] was 0% and the Activity [8] was “inactive”.

In the case of `CCN(CC)CCCC(C)Nc1ccc(NC(C)CCCN(CC)CC)c2c1C(=O)c1c(O)ccc(O)c1C2=O` (stereo not given), the ILS at 100 mg/kg [3] is reported as 30%, the Activity [9] is reported as “inactive” and the ILS at 50 mg/kg [2] is reported as 0%. The Activity [4] was “inactive”.

With `CC(=O)NCCNc1ccc(NCCNC(C)=O)c2c1C(=O)c1c(O)ccc(O)c1C2=O` the ILS at 200 mg/kg [1] was 0%, the ILS at 50 mg/kg [2] was 0% and the Activity [4] was “inactive”.

With `O=C1c2c(O)ccc(O)c2C(=O)c2c(NCCNCCNCCO)ccc(NCCNCCNCCO)c21` the ILS at 100 mg/kg [3] was 73%, the ILS at 50 mg/kg [2] was 35% and the Activity [4] was “inactive”.

For `CNCCNc1ccc(NCCNC)c2c1C(=O)c1ccccc1C2=O`, the ILS at 25 mg/kg [10] was 144% and the ILS at 6.2 mg/kg [11] was 114%.

Work on `O=c1[nH]cc(F)c(=O)[nH]1` [FLUOROURACIL] yielded a minimal effective dose [5] of 88 mg/kg, a minimal effective dose [12] of 11.4 mg/kg and an MTD [6] of 280 mg/kg. It also gave an MTD at 96 h [13] of 48 mg/kg, an Activity [14] of 70 mg/kg and a selectivity ratio [7] of 3. The selectivity ratio at 96 h [15] was 4.

For `O=C1c2ccccc2C(=O)c2c(NCCN3CCCCC3)ccc(NCCN3CCCCC3)c21`, the ILS at 200 mg/kg [1] was 27% and the Activity [8] was “inactive”.

With `Nc1ccc(N)c2c1C(=O)c1ccccc1C2=O` the ILS at 100 mg/kg [3] was 0% and the Activity [9] was “inactive”.

In the case of `CCN1CCCC1CNc1ccc(NCC2CCCN2CC)c2c1C(=O)c1c(O)ccc(O)c1C2=O` (stereo not given), the ILS at 200 mg/kg [1] is reported as 45%, the Activity [8] is reported as “inactive” and the ILS at 50 mg/kg [2] is reported as 30%. The Activity [4] was “inactive”.

With `O=C1c2c(O)ccc(O)c2C(=O)c2c(NCCO)ccc(NCCO)c21` the ILS at 100 mg/kg [3] was 0% and the Activity [9] was “inactive”.

In the case of `CCN(CC)CCNc1ccc(NCCN(CC)CC)c2c1C(=O)c1ccccc1C2=O`, the ILS at 200 mg/kg [1] is reported as 40% and the Activity [8] is reported as “inactive”.

With `O=C1c2c(O)ccc(O)c2C(=O)c2c(NCCNCC(O)CO)ccc(NCCNCC(O)CO)c21` (stereo not given) the ILS at 50 mg/kg [16] was greater than 422%, the ILS at 12.5 mg/kg [17] was 79% and the Activity [18] was “inactive”.

With `O=C1c2c(O)ccc(O)c2C(=O)c2c(NCCN3CC3)ccc(NCCN3CC3)c21` the ILS at 100 mg/kg [3] was 185%, the Activity [9] was “inactive” and the ILS at 12.5 mg/kg [17] was 58%. The Activity [18] was “inactive”.
